Source: ChEMBL document CHEMBL4052822, “Design and Synthesis of Orally Bioavailable Piperazine Substituted 4(1H)-Quinolones with Potent Antimalarial Activity: Structure-Activity and Structure-Property Relationship Studies” (J Med Chem, 2018)
The source made the active and inactive calls. No cut-off for these calls is given here.

What was measured:
Plasmodium falciparum [1] = test: Antimalarial activity against pyrimethamine/chloroquine-resistant Plasmodium falciparum W2 infected in human type A-positive erythrocytes after 48 hrs by [3H]-hypoxanthine incorporation assay; format: functional, cell-based
Outline: (§1)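 Compound from 10.0 mM DMSO stock, diluted ≥1:400, then 11 concentrations in duplicate. Incubated at 37 °C under 90% N2/5% O2/5% CO2 for 48 h, then 3H-hypoxanthine added for 24 h more. CPM counted; EC50 by nonlinear regression.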

Plasmodium falciparum [2] = test: Antimalarial activity against mefloquine/chloroquine/atovaquone/pyrimethamine-resistant Plasmodium falciparum TM90-C2B infected in human type A-positive erythrocytes after 48 hrs by [3H]-hypoxanthine incorporation assay; format: functional, cell-based; outline: as §1
Plasmodium berghei [3] = test: Antimalarial activity against Plasmodium berghei infected in human HepG2 cells after 44 hrs by luciferase assay; format: functional, cell-based; settings: HepG2, 44 h
Outline: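 HepG2 cells, 75000 per well, in DMEM with 10% FBS at 37 °C, 5% CO2. 5000 Pb luciferase sporozoites from dissected mosquito salivary glands added per well for 3 h, then washed three times with PBS. Serially diluted compound added in triplicate, 44 h at 37 °C. Cells lysed, luciferase substrate added, luminescence read.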

J774 = test: Cytotoxicity against mouse J774 cells after 72 hrs by CellTiter-96 aqueous one solution cell proliferation assay; format: cell-based; settings: J774, 72 h
Outline: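 Compounds from 10 µg/mL or 20 µM top concentration, 1:2 serial dilutions over 11 concentrations, 72 h at 37 °C, 5% CO2. MTS-type reagent added for 4 h, absorbance read at 490 nm. IC50 by nonlinear regression.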

[4] = Aqueous solubility of compound at pH 6.5; format: physicochemical
[5] = Resistance index, ratio of EC50 for mefloquine/chloroquine/atovaquone/pyrimethamine-resistant Plasmodium falciparum TM90-C2B to EC50 for pyrimethamine/chloroquine-resistant Plasmodium falciparum W2; format: functional
Plasmodium berghei [6] = test: animal or person; settings: in Mus musculus, po, read-out: INH
Plasmodium berghei [7] = test: Antimalarial activity against blood stage form of GFP transfected Plasmodium berghei infected in mouse assessed as mouse survival day at 10 mg/kg, po administered on day 3, 4, 5 post infection by Thompson test; format: functional
Plasmodium berghei [8] = test: Antimalarial activity against blood stage form of GFP transfected Plasmodium berghei infected in mouse assessed as protection against parasitemia at 10 mg/kg, po administered on day 3, 4, 5 post infection measured on day 30 by Thompson test; format: functional, organism-based
Outline: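 Modified Thompson model: mice inoculated ip with 2×10^6 P. berghei (GFP)-infected red blood cells, parasitemia near 1% by day 3. […] Animals followed for 30 days; survival to day 30 with parasitemia below 1% counted as cure.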

Structure (SMILES) | EC50 (Plasmodium falciparum [1]) | EC50 (Plasmodium falciparum [2]) | EC50 (Plasmodium berghei [3]) | EC50 (J774) | solubility [4] | Ratio EC50 [5] | inhibition in vivo at 50 mg/kg (Plasmodium berghei [6]) | Survival (Plasmodium berghei [7]) | Activity (Plasmodium berghei [8])
COC(=O)c1c[nH]c2cc(N3CCN(c4ccccc4)CC3)ccc2c1=O | 4.5 nM | 250 nM | 74 nM | > 20000 nM | < 20 µM | – | – | – | –
COC(=O)c1c[nH]c2cc(N3CCN(Cc4ccccc4)CC3)c(C)cc2c1=O | 13 nM | 980 nM | > 100 nM | > 20000 nM | – | 75 | – | – | –
O=c1c(Cl)c[nH]c2cc(CN3CCN(c4ccc(F)cc4)CC3)ccc12 | 1100 nM | > 2000 nM | – | > 20000 nM | – | – | 71.9% | – | –
COC(=O)c1c[nH]c2cc(CN3CCN(Cc4ccccc4)CC3)c(OC)cc2c1=O | 5.5 nM | > 2000 nM | 9.3 nM | > 20000 nM | – | – | 19.3% | – | –
Cc1[nH]c2cc(CN3CCN(c4ccc(F)cc4)CC3)ccc2c(=O)c1Br | – | 26 nM | – | > 20000 nM | – | – | – | <=13 day | inactive
COC(=O)c1c[nH]c2cc(N3CCN(c4ccccc4)CC3)c(OC)cc2c1=O | 37 nM | 800 nM | – | 17000 nM | – | – | – | – | –
O=C1C(O)=C([C@H]2CC[C@H](c3ccc(Cl)cc3)CC2)C(=O)c2ccccc21 [ATOVAQUONE] | – | – | – | 28000 nM | – | – | – | – | Active
COC(=O)c1c[nH]c2cc(N3CCN(c4ccc(OC)cc4)CC3)c(OC)cc2c1=O | 43 nM | 2000 nM | > 100 nM | > 20000 nM | – | 47 | – | – | –
COC(=O)c1c[nH]c2cc(N3CCN(Cc4ccccc4)CC3)c(OC)cc2c1=O | 64 nM | 200 nM | – | 12000 nM | – | – | – | – | –
COC(=O)c1c[nH]c2cc(CN3CCN(Cc4ccc(OC)cc4)CC3)c(OC)cc2c1=O | 10 nM | > 2000 nM | 52 nM | > 20000 nM | – | – | 24.6% | – | –
COC(=O)c1c[nH]c2ccc(CN3CCN(c4ccc(OC)cc4)CC3)cc2c1=O | 160 nM | > 2000 nM | > 100 nM | > 20000 nM | – | – | – | – | –
C[C@H]1[C@@H](O)O[C@@H]2O[C@@]3(C)CC[C@H]4[C@H](C)CC[C@@H]1[C@@]24OO3 [ARTENIMOL] | – | – | – | 1500 nM | – | – | – | – | –
COC(=O)c1c[nH]c2cc(N3CCN(c4ccc(OC)cc4)CC3)ccc2c1=O | 7.8 nM | 150 nM | – | > 20000 nM | – | 20 | – | – | –
COC(=O)c1c[nH]c2cc(CN3CCN(c4ccc(OC)cc4)CC3)ccc2c1=O | 3.6 nM | 220 nM | 0.12 nM | – | – | – | 39.2% | – | –
COC(=O)c1c[nH]c2cc(N3CCN(c4ccccc4)CC3)c(C)cc2c1=O | 46 nM | 1100 nM | – | 17000 nM | – | – | 31.6% | – | –
COC(=O)c1c[nH]c2ccc(CN3CCN(c4ccc(F)cc4)CC3)cc2c1=O | 110 nM | > 2000 nM | – | > 20000 nM | – | – | – | – | –
Cc1[nH]c2cc(CN3CCN(c4ccc(C(F)(F)F)cc4)CC3)ccc2c(=O)c1Br | 120 nM | 95 nM | – | > 20000 nM | – | 0.8 | – | – | –
COC(=O)c1c[nH]c2cc(CN3CCN(c4ccc(OC)cc4)CC3)c(OC)cc2c1=O | 3.4 nM | 860 nM | 10 nM | 16000 nM | – | – | 70.6% | – | –
COC(=O)c1c[nH]c2cc(CN3CCN(c4ccc(F)cc4)CC3)c(OC)cc2c1=O | 1.8 nM | 220 nM | 32 nM | > 20000 nM | – | – | 56.9% | – | –
COC(=O)c1c[nH]c2cc(CN3CCN(c4ccccc4)CC3)c(C)cc2c1=O | 0.44 nM | 150 nM | 6.9 nM | 12000 nM | – | – | – | – | inactive

Structure (SMILES) | EC50 (Plasmodium falciparum [1]) | EC50 (Plasmodium falciparum [2]) | EC50 (Plasmodium berghei [3]) | EC50 (J774) | solubility [4] | Ratio EC50 [5] | inhibition in vivo at 50 mg/kg (Plasmodium berghei [6]) | Survival (Plasmodium berghei [7]) | Activity (Plasmodium berghei [8])
COC(=O)c1c[nH]c2cc(CN3CCN(Cc4ccc5c(c4)OCO5)CC3)ccc2c1=O | 160 nM | > 2000 nM | – | > 20000 nM | – | – | – | – | –
COC(=O)c1c[nH]c2cc(CCN3CCN(c4ccccc4)CC3)ccc2c1=O | 25 nM | 1500 nM | – | > 20000 nM | ≥ 80 µM | 60 | – | – | –
COC(=O)c1c[nH]c2cc(CN3CCN(Cc4ccccc4)CC3)c(C)cc2c1=O | 1.5 nM | 890 nM | 9.5 nM | > 20000 nM | – | – | 24.6% | – | –
COC(=O)c1c[nH]c2ccc(CN3CCN(c4ccc(C(F)(F)F)cc4)CC3)cc2c1=O | 45 nM | > 2000 nM | 85 nM | > 20000 nM | – | – | – | – | –
CCN(CC)CCCC(C)Nc1ccnc2cc(Cl)ccc12 (stereo not drawn) [CHLOROQUINE] | – | – | – | 47200 nM | – | – | – | – | –
COC(=O)c1c[nH]c2cc(N3CCN(Cc4ccc(OC)cc4)CC3)ccc2c1=O | 20 nM | 1300 nM | – | – | – | 65 | – | – | –
Cc1[nH]c2cc(CN3CCN(c4ccc(C(F)(F)F)cc4)CC3)ccc2c(=O)c1Cl | 140 nM | 1500 nM | – | > 20000 nM | – | 11 | – | – | –
COC(=O)c1c[nH]c2ccc(CN3CCN(c4ccccc4)CC3)cc2c1=O | 150 nM | > 2000 nM | 91 nM | > 20000 nM | – | – | – | – | –
Cc1cc(=O)c2ccc(CN3CCN(c4ccc(F)cc4)CC3)cc2[nH]1 | 1200 nM | 1500 nM | – | > 20000 nM | – | 1.2 | – | – | –
COC(=O)c1c[nH]c2cc(CN3CCN(c4ccc(F)cc4)CC3)c(C)cc2c1=O | 0.84 nM | 350 nM | 2.6 nM | 16000 nM | – | – | – | <=21 day | –
COc1cc2c(=O)c(Br)c(C)[nH]c2cc1CN1CCN(c2ccc(C(F)(F)F)cc2)CC1 | 130 nM | > 2000 nM | – | > 20000 nM | – | – | – | – | –
COC(=O)c1c[nH]c2cc(CN3CCN(c4ccc(C(F)(F)F)cc4)CC3)c(OC)cc2c1=O | 6.4 nM | 210 nM | 9.6 nM | > 20000 nM | – | – | – | – | –
COC(=O)c1c[nH]c2cc(CCN3CCN(Cc4ccc(OC)cc4)CC3)ccc2c1=O | 12 nM | – | – | > 20000 nM | ≥ 80 µM | – | – | – | –
COC(=O)c1c[nH]c2cc(CN3CCN(c4ccccc4)CC3)c(OC)cc2c1=O | 1.6 nM | 490 nM | 110 nM | > 20000 nM | – | – | 82.4% | – | –
COC(=O)c1c[nH]c2cc(CN3CCN(c4ccc(OC)cc4)CC3)c(C)cc2c1=O | 0.57 nM | 180 nM | 4.1 nM | > 20000 nM | – | – | – | – | –
COC(=O)c1c[nH]c2cc(CN3CCN(c4ccc(C(F)(F)F)cc4)CC3)c(C)cc2c1=O | 0.066 nM | 100 nM | – | > 20000 nM | – | – | – | – | –
COC(=O)c1c[nH]c2cc(CN3CCN(Cc4ccc(OC)cc4)CC3)c(C)cc2c1=O | 2.4 nM | 1000 nM | – | > 20000 nM | – | – | – | – | –
COC(=O)c1c[nH]c2cc(N3CCN(Cc4ccccc4)CC3)ccc2c1=O | 16 nM | 860 nM | 85 nM | > 20000 nM | – | – | – | – | –
COC(=O)c1c[nH]c2cc(CCN3CCN(Cc4ccccc4)CC3)ccc2c1=O | 120 nM | > 2000 nM | 160 nM | > 20000 nM | ≥ 80 µM | – | – | – | –
COC(=O)c1c[nH]c2cc(CN3CCN(Cc4ccccc4)CC3)ccc2c1=O | 1.4 nM | 150 nM | 44 nM | 10000 nM | ≥ 80 µM | – | 12.3% | – | –
